Assay results from ChEMBL document CHEMBL4622964, “Designing Dihydrofolate Reductase Inhibitors as X-ray Radiosensitizers to Reverse Radioresistance of Cervical Cancer” (ACS Med Chem Lett, 2020).
Calls of active or inactive are those of the source. The calls are words filed in the database; no cut-off is given here.

Key:
[1] = Toxicity in BALB/c mouse xenografted with human HeLa cells assessed as body weight loss at 4 mg/kg, iv administered for every 3 days and measured after 21 days in presence of 4 Gy X-ray irradiation; assay type: organism-based; conditions: in vivo, 504 h
Method in brief: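 HeLa-tumor-bearing nude mice given compound at 4 mg/kg by tail-vein injection every 3 days, alone or with X-rays; body weight recorded across 21 days.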

[2] = system: HeLa; assay: Induction of apoptosis in human HeLa cells assessed as caspase-3 activation at 1 uM using Ac-DEVD-AMC as substrate after 12 hrs in presence of 4 Gy X-ray radiation by fluorescence based assay relative to control; assay type: functional
Method in brief: (§1)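 Caspase-3 and caspase-8 activities were measured in HeLa cells after 12 h at 1 μM, without or with 4 Gy X-rays. Mean ± SD of three independent experiments.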

[3] = system: HeLa; assay: Ratio of IC50 for antiproliferative activity against human HeLa cells assessed as reduction in cell viability incubated for 12 hrs to IC50 for antiproliferative activity against human HeLa cells assessed as reduction in cell viability preincubated for 12 hrs followed by 4 Gy irradiation and measured after 60 hrs by MTT assay; assay type: functional
Method in brief: (§2)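 MTT viability assay in HeLa cancer cells, with the test agent alone (0 Gy) or combined with 4 Gy X-rays. IC50 values are in μM. Sensitivity enhancement ratio = IC50(0 Gy)/IC50(4 Gy).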

[4] = system: HeLa; assay: Induction of cell cycle arrest in human HeLa cells assessed as accumulation at S phase at 1 uM after 48 hrs by propidium iodide staining based flow cytometric analysis (reference value: 41.6%); assay type: functional
[5] = target: T1, Dihydrofolate reductase (Homo sapiens) (UniProt P00374); assay: Inhibition of DHFR in human HeLa cells at 10 uM relative to control; assay type: cell-based
T1 sequence (whole entry): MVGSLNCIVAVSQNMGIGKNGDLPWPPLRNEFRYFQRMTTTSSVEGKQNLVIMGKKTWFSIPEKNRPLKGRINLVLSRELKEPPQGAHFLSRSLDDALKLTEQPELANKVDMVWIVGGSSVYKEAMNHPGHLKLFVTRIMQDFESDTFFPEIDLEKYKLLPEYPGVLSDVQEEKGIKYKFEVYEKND
Method in brief: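 HeLa cells treated with compound; DHFR activity assayed in cell lysates, inhibition expressed relative to untreated control.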

[6] = system: HeLa; assay: Effect on dihydrofolate reductase protein expression in human HeLa cell lysates at 1 to 2 uM by Western blot analysis; assay type: functional, cell-based
[7] = system: HeLa; assay: Induction of cell cycle arrest in human HeLa cells assessed as accumulation at SubG1 phase at 1 uM after 48 hrs by propidium iodide staining based flow cytometric analysis (reference value: 0.8%); assay type: functional
[8] = Drug localization in lysosome of human HeLa cells at 20 uM after 4 hrs by LysoTracker/DAPI staining based fluorescence microscopic analysis; assay type: ADME, subcellular
Method in brief: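 HeLa cells pretreated with 20 μM compound; LysoTracker added 2 h and DAPI 30 min before each time point; compound green fluorescence (emission about 510 nm) overlaid with lysosome (red) and nucleus under fluorescence microscope.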

[9] = system: HeLa; assay: Induction of apoptosis in human HeLa cells assessed as caspase-8 activation at 1 uM using […] as substrate after 12 hrs by fluorescence based assay relative to control; assay type: functional; method in brief: as §1
[10] = system: HeLa; assay: Antiproliferative activity against human HeLa cells assessed as reduction in cell viability incubated for 12 hrs by MTT assay; assay type: functional, cell-based; method in brief: as §2
[11] = system: HeLa; assay: Induction of mitochondrial dysfunction in human HeLa cells assessed as change in mitochondrial membrane potential at 1 uM incubated for 24 hrs in presence of 4 Gy X-ray irradiation by JC1 staining based flow cytometry (reference value: 4.9%); assay type: functional
Method in brief: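 Mitochondrial membrane potential was assessed by JC-1 flow cytometry in HeLa cells treated at 1 μM without or with 4 Gy X-rays. Green fluorescence gives the proportion of cells with lost ΔΨm.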

[12] = Toxicity in BALB/c mouse xenografted with human HeLa cells assessed as kidney damage at 4 mg/kg, iv administered for every 3 days for 21 days and measured after 24 hrs post last dose in presence of 4 Gy X-ray irradiation by H and E staining based light microscopic analysis; assay type: organism-based; conditions: in vivo
Method in brief: (§3)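 HeLa-tumor-bearing nude mice dosed at 4 mg/kg iv every 3 days for 21 days, alone or with X-rays; euthanized 24 h after last injection; heart, liver, lungs, kidneys and spleen sectioned and stained with H&E.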

[13] = system: HeLa; assay: Antimigratory activity in human HeLa cells assessed as inhibition of cell migration at 1 uM after 24 hrs in presence of 4 Gy irradiation by wound healing assay (reference value: 35%); assay type: functional; conditions: light or radiation study, read-out: INH
Method in brief: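 Wound-healing scratch assay in HeLa cells. Cells were treated without or with 4 Gy X-rays, and wound closure was imaged by phase-contrast microscopy at the indicated times. Migrated cells were counted manually. Mean ± SD of three independent experiments.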

[14] = Toxicity in BALB/c mouse xenografted with human HeLa cells assessed as liver damage at 4 mg/kg, iv administered for every 3 days for 21 days and measured after 24 hrs post last dose in presence of 4 Gy X-ray irradiation by H and E staining based light microscopic analysis; assay type: organism-based; conditions: in vivo; method in brief: as §3
[15] = Toxicity in BALB/c mouse xenografted with human HeLa cells assessed as liver damage at 4 mg/kg, iv administered for every 3 days for 21 days and measured after 24 hrs post last dose by H and E staining based light microscopic analysis; assay type: organism-based; conditions: in vivo; method in brief: as §3
[16] = system: HeLa; assay: Induction of reactive oxygen species generation in human HeLa cells incubated with DHE for 30 mins and measured up to 30 mins in presence of 4 Gy X-ray radiation by fluorescence microscopic analysis; assay type: functional, cell-based
Method in brief: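 HeLa cells pretreated with compound, with or without 4 Gy X-rays, then incubated with dihydroethidium for 30 min; red superoxide-derived fluorescence imaged by fluorescence microscopy, with observation continued over a further 30 min.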

[17] = system: HeLa; assay: Induction of apoptosis in human HeLa cells assessed as caspase-8 activation at 1 uM using […] as substrate after 12 hrs in presence of 4 Gy X-ray radiation by fluorescence based assay relative to control; assay type: functional; method in brief: as §1
[18] = system: HeLa; assay: Induction of mitochondrial dysfunction in human HeLa cells assessed as mitochondrial fission at 1 uM after 24 hrs by DAPI staining based fluorescence microscopic analysis; assay type: functional, cell-based
Method in brief: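 HeLa cells treated with 1 μM compound, without or with 4 Gy X-rays; mitochondrial morphology imaged by fluorescence microscopy after MitoTracker and DAPI co-staining.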

[19] = system: HeLa; assay: Antitumor activity against human HeLa cells xenografted in BALB/c mouse at 4 mg/kg, iv administered for every 3 days for 21 days; assay type: functional, organism-based
Method in brief: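 Nude mice bearing HeLa tumors; compound by tail-vein injection every 3 days over 21 days at 4 mg/kg, alone or combined with X-rays.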

[20] = target: T2, Dihydrofolate reductase (Homo sapiens, UniProt P00374); assay: Inhibition of recombinant human DHFR using dihydrofolate as substrate in presence of NADPH
T2 sequence (P00374 whole entry): T1 sequence (whole entry)

[21] = Toxicity in BALB/c mouse xenografted with human HeLa cells assessed as lung damage at 4 mg/kg, iv administered for every 3 days for 21 days and measured after 24 hrs post last dose by H and E staining based light microscopic analysis; assay type: organism-based; conditions: in vivo; method in brief: as §3
[22] = system: HeLa; assay: Inhibition of cell migration in human HeLa cells assessed as reduction in migration velocity at 1 uM after 24 hrs by phase contrast microscopic analysis; assay type: functional, cell-based
Method in brief: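 Wound-healing scratch assay on HeLa monolayers, compound with or without 4 Gy X-rays; wound closure recorded by phase-contrast microscopy at set times; migrated cells counted manually; mean ± SD of three independent experiments.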

In the case of `Nc1nc(N)c2nc3c(nc2n1)-c1cccc2cccc-3c12`, the Activity [1] is reported as “Non-Toxic”, the Activity [2] is reported as 150% and the “Ratio IC50” value [3] is reported as 3.3. The Activity [4] was 29.2%, the inhibition [5] was 76% and the Activity [6] was “Active”. The Activity [7] was 6.9%, the Drug uptake [8] was “Active” and the Activity [9] was 110%. For the same compound, the IC50 [10] was 2.1 µM, the Activity [11] was 32.3% and the Activity [12] was “Non-Toxic”. The inhibition at 1 µM [13] was 81%, the Activity [14] was “Non-Toxic” and the Activity [15] was “Non-Toxic”. The Activity [16] was “Active”, the Activity [17] was 129% and the Activity [18] was “Active”. The Activity [19] was “Active”, the IC50 [20] was 0.81 µM and the Activity [21] was “Non-Toxic”. The inhibition [22] was “Active”.
